One data set deals with U-251. Nature of the data set: Antiproliferative activity against human U251MG cells assessed as cell growth inhibition measured after 72 hrs by SRB assay. To be noted: U-251, 72 h. It counts as functional, cell-based. (The SRB assay estimates cell density from bound dye.)
A further data set deals with Astrocyte. Description: Cytotoxicity against Wistar rat astrocytes assessed as cell growth inhibition at 100 uM measured after 72 hrs by SRB assay. The format is cell-based.
Another data set concerns C6. Nature of the data set: Antiproliferative activity against rat C6 cells assessed as cell growth inhibition measured after 72 hrs by SRB assay. The format is functional, cell-based. The settings on record: C6, 72 h.
In a further data set the test system is U-87 MG. Nature of the data set: Antiproliferative activity against human U87MG cells assessed as cell growth inhibition measured after 72 hrs by SRB assay. It counts as functional, cell-based, U-87MG ATCC. Summed up:
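U87MG human glioma cells grown in DMEM with 10% FBS at 37 °C, used up to 30 passages and treated at 40-50% confluence. Exposed to 0.1-100 µM for 72 h, with DMSO at most 0.1% final. TCA-fixed, stained with SRB, dye solubilized in Tris pH 10.5, read at 510 nm, expressed as % of DMSO controls. Mean ± SD of three independent assays.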

The species named for a further data set is Rattus norvegicus. Description: Inhibition of TrxR in rat liver assessed as reduction in TNB formation using DTNB and NADPH as substrate at 100 uM preincubated with enzyme for 15 mins followed by NADPH addition by absorbance based analysis. It counts as tissue-based. A digest of the protocol:
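TrxR activity was measured at 37 °C in 100 mM potassium phosphate pH 7.0 with 2 mg/mL DTNB and 0.01 mg/mL enzyme. Enzyme was preincubated for 15 min with compound or DMSO, then the reaction was started with 0.2 mg/mL NADPH. TNB formation was followed at 412 nm (ε 13.6 mM-1 cm-1). Assays were run in duplicate, with enzyme-free blanks subtracted.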

Data set [1] is described as follows: Cytotoxicity against Wistar rat astrocytes assessed as cell growth inhibition measured after 72 hrs by SRB assay. The format is cell-based, Astrocyte. A digest of the protocol:
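Primary astrocytes taken from the cortex of 2-day-old Wistar rats by mechanical dissociation, grown on poly-L-lysine in high-glucose DMEM and treated at 90% confluence (12-15 days). Exposed to 0.1-100 µM for 72 h, then SRB assay with absorbance read at 510 nm against DMSO controls. Mean ± SD of three independent assays.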

Data set [2] can be described thus: Selectivity index, ratio of CC50 for Wistar rat astrocytes to EC50 for human U87MG cells. A digest of the protocol: (§1)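 Selectivity index is astrocyte CC50 divided by the glioma-line EC50, both from 72 h SRB assays. No index is given when astrocyte cytotoxicity could not be calculated at the highest concentration tested.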
Data set [3] in a line: Selectivity index, ratio of CC50 for Wistar rat astrocytes to EC50 for human U-251 MG cells. Summed up:
as §1

Data set [4] can be described thus: Selectivity index, ratio of CC50 for Wistar rat astrocytes to EC50 for rat C6 cells. A digest of the protocol:
as §1

Broadly, the EC50 is the midpoint of the concentration-response curve. By inhibition is commonly meant the relative decrease from the control value, in per cent. The term CC50 denotes the concentration giving 50% cytotoxicity.

With `O=C(/C=C/c1ccc([N+](=O)[O-])cc1)c1ccc(N2CCCCC2)cc1`, the EC50 with U-251 and with C6 was more than 50 µM throughout. For the same molecule, the Activity entry with Astrocyte is listed as “Non-Toxic”.
On to `O=C(/C=C/c1ccc(Cl)s1)c1ccc(-n2ccnc2)cc1`, for which the EC50 in the data set on U-251 came out at 35.1 µM; in the data set on C6 it was 14.5 µM. Also, the Activity result in the data set with Astrocyte was “Non-Toxic”.
For `CCCCc1ccc(C(=O)/C=C/c2ccco2)cc1`, the figures for the EC50 with U-251, in the data set with U-87 MG and with C6 were 6.4 µM, 12.3 µM and 8.4 µM, respectively. Besides, the inhibition in the data set filed under Rattus norvegicus is 60.4%. The CC50 at 72 h in [1] is more than 100 µM.
As for `CSc1ccc(C(=O)/C=C/c2ccc([N+](=O)[O-])o2)cc1`, the “Ratio CC50/EC50” value in [2] is on record as 7.3; in data set [3] it was 2; in [4] it was 17.7. Moreover, the EC50 with U-251 stood at 14.2 µM; with U-87 MG it was 3.9 µM; in the data set with C6 it was 1.6 µM. In the data set listed under Rattus norvegicus, the inhibition turned out to be 56.4%. Further, in data set [1], the CC50 at 72 h was 28.4 µM.
`C[N+](=O)c1ccc(/C=C/C(=O)c2ccc(N3CCOCC3)cc2)o1`: the “Ratio CC50/EC50” value in [2] was found to be 7.7; in data set [3], 2; in [4], 11.5. Also, the EC50 in the data set with U-251 was determined as 37.8 µM; in the data set with U-87 MG it was 9.8 µM; with C6 it was 6.6 µM. For the same molecule, in [1], the cytotoxic concentration (CC50) at 72 h was found to be 75.8 µM.
In the case of `Cc1no[n+]([O-])c1C(=O)c1no[n+]([O-])c1C(=O)c1no[n+]([O-])c1C`, the EC50 with U-251 and in the data set with C6 was more than 50 µM each time. For the same molecule, in the data set on Astrocyte, the Activity entry was “Non-Toxic”.
Take `O=C(/C=C/c1ccco1)c1ccc(N2CCOCC2)cc1`: the EC50 with U-251 is more than 50 µM; in the data set with C6, 23.6 µM. Further, in the data set with Astrocyte, the Activity result was “Non-Toxic”.
In the case of `Cc1ccc(N2C(=O)CC(Sc3ncccc3C(=O)O)C2=O)cc1Cl` (configuration not stated), the EC50 in the data set on U-251 and in the data set on C6 was more than 50 µM in each case. Besides, the Activity entry in the data set with Astrocyte is on record as “Non-Toxic”.
Turning to `CC(C)(C)c1ccc(C(=O)/C=C/c2ccco2)cc1`, the values for the EC50 with U-251, in the data set on U-87 MG and in the data set on C6 were 16.4 µM, 32.3 µM and 18.5 µM, respectively. In addition, the inhibition in the data set listed under Rattus norvegicus came out at 3.6%. Further, in data set [1], the CC50 at 72 h is 88.7 µM.
As to `COc1ccc(/C=C/C(=O)c2ccc(-c3ccccc3)cc2)cc1`, the EC50 with U-251 and in the data set with C6 was more than 50 µM throughout. Also, in the data set with Astrocyte, the Activity result is given as “Non-Toxic”.
On to `O=C(/C=C/c1ccc([N+](=O)[O-])s1)c1ccc(-n2ccnc2)cc1`, for which the “Ratio CC50/EC50” value is reported as 4 in [2], 4.3 in [3] and 21.3 in data set [4]. Moreover, the EC50 came to 9.4 µM in the data set on U-251, 10.1 µM in the data set with U-87 MG and 1.9 µM in the data set with C6. Moreover, in data set [1], the CC50 at 72 h was 40.4 µM.
On to `O=C(/C=C/c1ccc([N+](=O)[O-])o1)c1ccc(N2CCCC2)cc1`, for which the “Ratio CC50/EC50” value in data set [2] was determined as 1.8; in data set [3], 1.8; in data set [4] it was 4. Besides, the EC50 with U-251 came out at 35.9 µM; with U-87 MG it was 35.4 µM; in the data set with C6, 16.4 µM. For the same molecule, the CC50 at 72 h in data set [1] stood at 65.8 µM.
Regarding `O=C(/C=C/c1ccc([N+](=O)[O-])o1)c1ccc(N2CCCCC2)cc1`, the values for the EC50 in the data set with U-251 and in the data set with C6 were more than 50 µM and 48.7 µM, respectively. For the same molecule, the Activity entry with Astrocyte is recorded as “Non-Toxic”.
For `CN(C)c1ccc(/C=C/C(=O)c2ccc(-c3ccccc3)cc2)cc1`, the EC50 in the data set on U-251 is more than 50 µM; in the data set on C6, 49.5 µM. Besides, the Activity result with Astrocyte is “Non-Toxic”.
Take `O=C(/C=C/c1ccc([N+](=O)[O-])o1)c1ccc(-n2ccnc2)cc1`: the results for the “Ratio CC50/EC50” value in data set [2], in data set [3] and in data set [4] were 3.4, 2 and 12.9, respectively. Besides, the EC50 was 22.6 µM with U-251, 13.4 µM in the data set with U-87 MG and 3.5 µM in the data set on C6. In data set [1], the CC50 at 72 h stood at 45.3 µM.
In the case of `O=C(/C=C/c1ccc(Cl)s1)c1ccc(N2CCCCC2)cc1`, the EC50 with U-251 is more than 50 µM; in the data set on C6, 36.6 µM. In addition, in the data set on Astrocyte, the Activity entry was “Non-Toxic”.
The corresponding values for `O=C(/C=C/c1ccc([N+](=O)[O-])o1)c1ccc(-c2ccccc2)cc1` are 24.6 µM, 17.7 µM and “Non-Toxic”.
The corresponding values for `Cc1ccc(S(=O)(=O)/N=C/c2ccc(F)cc2)cc1` are more than 50 µM, 48.9 µM and “Non-Toxic”.
The corresponding values for `CC(=O)c1ccc(NCCC(=O)c2cccs2)cc1` are more than 50 µM, 46.6 µM and “Non-Toxic”.
`O=C(/C=C/c1ccc([N+](=O)[O-])o1)c1ccc(C2CCCCC2)cc1`: the results for the “Ratio CC50/EC50” value in data set [2], in data set [3] and in [4] were 6, 13 and 11.2, respectively. Also, the EC50 turned out to be 4.4 µM with U-251, 9.5 µM in the data set on U-87 MG and 5.1 µM in the data set on C6. The CC50 at 72 h in [1] was found to be 57.2 µM.
With `O=C(/C=C/c1ccc([N+](=O)[O-])o1)c1ccc(I)cc1`, the “Ratio CC50/EC50” value in data set [2] worked out at 13.1; in [3] it was 5.4; in [4], 32.5. Further, the EC50 with U-251 was found to be 12.5 µM; in the data set with U-87 MG, 5.2 µM; with C6, 2.1 µM. In addition, in [1], the CC50 at 72 h worked out at 68.2 µM.
Regarding `CSc1ccc(C(=O)/C=C/c2ccco2)cc1`, the EC50 in the data set with U-251 turned out to be 24 µM; in the data set on U-87 MG, 45.1 µM; in the data set on C6, 14.4 µM. Further, in data set [1], the CC50 at 72 h came out at 98 µM.
Turning to `Cc1nonc1C(=O)c1no[n+]([O-])c1C(=O)c1nonc1C`, the EC50 with U-251 and in the data set on C6 was more than 50 µM throughout. Besides, in the data set with Astrocyte, the Activity entry was “Non-Toxic”.
For the molecule `CC(C)(C)c1ccc(C(=O)/C=C/c2ccc([N+](=O)[O-])o2)cc1`, the EC50 in the data set with U-251 is 44.5 µM; in the data set with C6 it was 28.6 µM. The Activity entry in the data set on Astrocyte is given as “Non-Toxic”.
For `CCC(=O)Oc1cccc2ccc(/C=C/c3ccccc3[N+](=O)[O-])nc12`, the “Ratio CC50/EC50” value in data set [2] is 5.3; in [3], 5.4; in data set [4] it was 8.7. The EC50 worked out at 10.1 µM in the data set with U-251, 10.5 µM in the data set on U-87 MG and 6.3 µM with C6. In addition, the CC50 at 72 h in data set [1] worked out at 55.2 µM.
As for `Cc1ccc(C(=O)/C=C/c2ccco2)cc1`, the concentration for a half-maximal effect (EC50) in the data set on U-251 came out at 23.3 µM; in the data set on U-87 MG, 19.2 µM; with C6 it was 7.8 µM. Moreover, the CC50 at 72 h in data set [1] was more than 100 µM.
`O=C(/C=C/c1cccc([N+](=O)[O-])c1)c1ccc(N2CCCCC2)cc1`: the half-maximal effective concentration (EC50) in the data set with U-251 was 20.3 µM; with C6, 32.5 µM. The Activity entry in the data set with Astrocyte is given as “Non-Toxic”.
Regarding `Cc1ccc(S(=O)(=O)CC(=O)c2ccc(Cl)cc2Cl)cc1`, the EC50 in the data set on U-251 and in the data set on C6 was more than 50 µM each time. In the data set with Astrocyte, the Activity entry was “Non-Toxic”.
Take `O=C(/C=C/c1ccc([N+](=O)[O-])o1)c1ccc(Br)cc1`: the “Ratio CC50/EC50” value in data set [2] is reported as 6.7; in data set [3], 3.9; in data set [4], 31.6. Further, the EC50 with U-251 worked out at 21.4 µM; in the data set on U-87 MG it was 12.6 µM; in the data set on C6, 2.7 µM. Further, the CC50 at 72 h in data set [1] stood at 85.4 µM.
Consider `CC(C)Oc1ccc(C(=O)NC(=S)Nc2cccc3ccccc23)cc1`, for which the EC50 in the data set on U-251 and in the data set on C6 was more than 50 µM in each case. In addition, the Activity result in the data set with Astrocyte was “Non-Toxic”.
On to `COc1ccc(/C=C/C(=O)c2cccc(I)c2)cc1`, for which the “Ratio CC50/EC50” value is more than 7.5 in data set [2], more than 4.7 in data set [3] and more than 6.8 in [4]. Moreover, the EC50 with U-251 is 21.4 µM; in the data set with U-87 MG it was 13.4 µM; in the data set on C6, 14.6 µM. Besides, the CC50 at 72 h in data set [1] is more than 100 µM.
Regarding `COc1ccc(/C=C/C(=O)c2cccc(Br)c2)cc1`, the EC50 with U-251 was 32.1 µM; with C6, 22.3 µM. In the data set with Astrocyte, the Activity result is “Non-Toxic”.
Turning to `O=C(CS(=O)(=O)c1ccccc1)c1cc2ccccc2o1`, the EC50 with U-251 and in the data set with C6 was more than 50 µM each time. The Activity result in the data set with Astrocyte is “Non-Toxic”.
Take `Cc1ccc(S(=O)(=O)CC(=O)c2cccc([N+](=O)[O-])c2)cc1`: the EC50 with U-251 and in the data set with C6 was more than 50 µM in each case. In addition, the Activity entry in the data set with Astrocyte was “Non-Toxic”.
For the molecule `O=C(/C=C/c1ccco1)c1ccc(C2CCCCC2)cc1`, the half-maximal effective concentration (EC50) in the data set on U-251 is 26.4 µM; with C6 it was more than 50 µM. Further, the Activity result with Astrocyte is on record as “Non-Toxic”.

For the origin of these results see ChEMBL document CHEMBL4765251, “Efficient identification of novel anti-glioma lead compounds by machine learning models” (Eur J Med Chem, 2020).
